Test [1] addresses Calcium/calmodulin-dependent protein kinase kinase 1 (Homo sapiens) (UniProt Q8N5S9). Kind of test: Inhibition of CAMKKalpha assessed as residual activity at 10 uM by Cherenkov counting relative to control. A digest of the protocol:
(§1)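 Single-point profiling at 10 µM in a panel of 78 protein kinases. Kinase activity is expressed as a percentage relative to control assays without compound.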

Test [2] has as its target T1, Eukaryotic elongation factor 2 kinase (Homo sapiens) (UniProt O00418).
T1 sequence (whole entry): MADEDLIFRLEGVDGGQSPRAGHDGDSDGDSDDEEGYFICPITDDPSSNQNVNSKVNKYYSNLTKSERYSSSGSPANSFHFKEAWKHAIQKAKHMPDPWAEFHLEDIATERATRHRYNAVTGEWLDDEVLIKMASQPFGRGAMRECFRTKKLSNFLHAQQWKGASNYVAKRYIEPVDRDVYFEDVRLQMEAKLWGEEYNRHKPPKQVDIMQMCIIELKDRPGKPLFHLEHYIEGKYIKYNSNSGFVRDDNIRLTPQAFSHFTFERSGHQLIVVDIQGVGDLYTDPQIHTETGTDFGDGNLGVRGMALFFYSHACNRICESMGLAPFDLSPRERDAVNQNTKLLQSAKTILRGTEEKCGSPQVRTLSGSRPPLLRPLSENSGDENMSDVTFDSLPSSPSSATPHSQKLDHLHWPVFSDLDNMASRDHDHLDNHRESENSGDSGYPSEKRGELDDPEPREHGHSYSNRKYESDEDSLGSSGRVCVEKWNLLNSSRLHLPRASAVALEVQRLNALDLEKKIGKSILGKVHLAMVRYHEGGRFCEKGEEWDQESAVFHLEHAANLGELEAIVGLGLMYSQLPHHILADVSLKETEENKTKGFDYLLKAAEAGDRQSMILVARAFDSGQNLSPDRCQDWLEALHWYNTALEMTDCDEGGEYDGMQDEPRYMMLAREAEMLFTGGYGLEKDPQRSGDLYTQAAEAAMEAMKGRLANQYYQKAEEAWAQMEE
Kind of test: Inhibition of EF2K assessed as residual activity at 10 uM by Cherenkov counting relative to control in presence of 5 uM ATP. A digest of the protocol: as §1

The target in test [3] is Ephrin type-A receptor 2 (Homo sapiens) (UniProt P29317). Kind of test: Inhibition of EPHA2 assessed as residual activity at 10 uM by Cherenkov counting relative to control in presence of 50 uM ATP. A digest of the protocol:
as §1

Test [4] deals with Ribosomal protein S6 kinase alpha-1 (Homo sapiens) (UniProt Q15418). Kind of test: Inhibition of RSK1 assessed as residual activity at 10 uM by Cherenkov counting relative to control. A digest of the protocol: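 Single-concentration profiling at 10 μM in a 78-kinase panel. Kinase activity is expressed as a percentage of control assays run without compound.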
Ribosomal protein S6 kinase alpha-1 (Homo sapiens), sequence (Q15418 whole entry): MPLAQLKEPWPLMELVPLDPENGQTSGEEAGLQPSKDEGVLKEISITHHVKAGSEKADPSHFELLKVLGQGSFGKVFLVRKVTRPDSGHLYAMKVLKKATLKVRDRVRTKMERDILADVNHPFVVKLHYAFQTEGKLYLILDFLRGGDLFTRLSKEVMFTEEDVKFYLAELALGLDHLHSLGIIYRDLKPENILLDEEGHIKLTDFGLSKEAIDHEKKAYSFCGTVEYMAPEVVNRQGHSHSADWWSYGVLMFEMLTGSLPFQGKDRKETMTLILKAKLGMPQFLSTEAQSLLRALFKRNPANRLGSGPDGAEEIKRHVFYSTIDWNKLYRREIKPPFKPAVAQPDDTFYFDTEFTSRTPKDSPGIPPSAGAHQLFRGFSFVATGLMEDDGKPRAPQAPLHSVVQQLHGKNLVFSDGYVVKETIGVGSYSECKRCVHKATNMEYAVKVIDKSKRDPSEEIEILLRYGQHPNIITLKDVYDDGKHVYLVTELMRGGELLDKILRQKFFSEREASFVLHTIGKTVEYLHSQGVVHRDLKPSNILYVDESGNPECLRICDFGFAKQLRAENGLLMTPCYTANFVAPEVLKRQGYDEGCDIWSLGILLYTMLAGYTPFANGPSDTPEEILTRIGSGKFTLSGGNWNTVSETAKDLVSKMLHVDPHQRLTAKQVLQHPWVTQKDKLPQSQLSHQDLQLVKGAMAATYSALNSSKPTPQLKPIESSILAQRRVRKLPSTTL
Test [5] concerns the target Serine/threonine-protein kinase 26 (Homo sapiens) (UniProt Q9P289). Nature of the test: Inhibition of MST4 assessed as residual activity at 0.1 uM by Cherenkov counting relative to control in presence of 20 uM ATP. A digest of the protocol: (§2)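 Single-concentration selectivity screen at 0.1 μM against a panel of 76 protein kinases. Each kinase was run at an ATP level approximating its Km for ATP. Output is mean residual activity as % of the control assay without compound, n = 3 ± SD.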

Test [6] is described as follows: Inhibition of VEGFR assessed as residual activity at 0.1 uM by Cherenkov counting relative to control in presence of 20 uM ATP. A digest of the protocol: (§3)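 Single-concentration screen at 0.1 μM in a 76-kinase panel. ATP for each kinase was set near its Km for ATP. Residual activity is given as a percentage of control assays without compound, mean of n = 3 ± SD.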

Test [7] concerns the target T2, Serine/threonine-protein kinase TBK1 (Homo sapiens) (UniProt Q9UHD2).
T2 sequence (whole entry): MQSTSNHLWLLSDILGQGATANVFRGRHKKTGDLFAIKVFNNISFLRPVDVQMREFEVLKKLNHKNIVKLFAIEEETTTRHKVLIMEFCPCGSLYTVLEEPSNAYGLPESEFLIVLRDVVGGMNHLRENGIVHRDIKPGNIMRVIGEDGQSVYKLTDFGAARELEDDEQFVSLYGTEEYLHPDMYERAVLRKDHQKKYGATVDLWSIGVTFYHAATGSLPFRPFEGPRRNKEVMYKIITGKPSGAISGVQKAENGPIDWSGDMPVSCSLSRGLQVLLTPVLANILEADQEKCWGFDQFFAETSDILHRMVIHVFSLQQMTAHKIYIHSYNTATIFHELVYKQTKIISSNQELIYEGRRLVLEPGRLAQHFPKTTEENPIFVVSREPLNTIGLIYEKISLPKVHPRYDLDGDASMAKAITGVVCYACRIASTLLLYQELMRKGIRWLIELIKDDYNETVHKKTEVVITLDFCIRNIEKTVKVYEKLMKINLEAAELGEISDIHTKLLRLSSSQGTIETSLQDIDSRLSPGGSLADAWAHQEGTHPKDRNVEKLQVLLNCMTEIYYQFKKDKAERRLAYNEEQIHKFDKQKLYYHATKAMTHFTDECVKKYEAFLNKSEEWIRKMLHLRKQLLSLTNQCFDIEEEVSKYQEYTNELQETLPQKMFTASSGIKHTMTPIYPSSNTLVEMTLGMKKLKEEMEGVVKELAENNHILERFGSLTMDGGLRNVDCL
Kind of test: Inhibition of TBK1 assessed as residual activity at 0.1 uM by Cherenkov counting relative to control in presence of 50 uM ATP. In outline: as §3

The nature of test [8]: Selectivity ratio of IC50 for recombinant CK1epsilon to IC50 for GST-fused rat CK1delta.
Test [9] addresses Mitogen-activated protein kinase 14 (Homo sapiens, UniProt Q16539). Kind of test: Inhibition of p38alpha assessed as residual activity at 0.1 uM by Cherenkov counting relative to control. A digest of the protocol: as §3
Test [10] addresses Mitogen-activated protein kinase 11 (Homo sapiens) (UniProt Q15759). Nature of the test: Inhibition of p38beta assessed as residual activity at 0.1 uM by Cherenkov counting relative to control. In outline:
as §3

Test [11] is described as follows: Inhibition of PHK assessed as residual activity at 0.1 uM by Cherenkov counting relative to control. A digest of the protocol:
as §2

The target of test [12] is Cyclin-dependent kinase 2/cyclin A (Homo sapiens) (UniProt P24941+P20248+P78396). Kind of test: Inhibition of CDK2/cyclin A assessed as residual activity at 0.1 uM by Cherenkov counting relative to control in presence of 20 uM ATP. The class given is protein-complex assay. In outline: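 Single-concentration screen at 0.1 µM across a panel of 76 protein kinases. Each kinase was run at an ATP concentration approximating its ATP Km. Results are % mean residual activity versus control assays without compound (n = 3 ± SD).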

The target of test [13] is Casein kinase I isoform delta (Homo sapiens, UniProt P48730). Kind of test: Inhibition of CK1delta assessed as residual activity at 0.1 uM by Cherenkov counting relative to control in presence of 20 uM ATP. A digest of the protocol:
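CK1δ tested within a 76-protein-kinase panel with compound at 0.1 µM. ATP for each kinase was set near its Km for ATP. Read-out was residual activity as % of control assays without compound, given as mean ± SD, n = 3.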

For test [14], the target named is Serine/threonine-protein kinase PAK 5 (Homo sapiens) (UniProt Q9P286). Kind of test: Inhibition of PAK5 assessed as residual activity at 0.1 uM by Cherenkov counting relative to control in presence of 20 uM ATP. In outline: as §2
Serine/threonine-protein kinase PAK 5 (Homo sapiens), sequence (Q9P286 whole entry, looked up): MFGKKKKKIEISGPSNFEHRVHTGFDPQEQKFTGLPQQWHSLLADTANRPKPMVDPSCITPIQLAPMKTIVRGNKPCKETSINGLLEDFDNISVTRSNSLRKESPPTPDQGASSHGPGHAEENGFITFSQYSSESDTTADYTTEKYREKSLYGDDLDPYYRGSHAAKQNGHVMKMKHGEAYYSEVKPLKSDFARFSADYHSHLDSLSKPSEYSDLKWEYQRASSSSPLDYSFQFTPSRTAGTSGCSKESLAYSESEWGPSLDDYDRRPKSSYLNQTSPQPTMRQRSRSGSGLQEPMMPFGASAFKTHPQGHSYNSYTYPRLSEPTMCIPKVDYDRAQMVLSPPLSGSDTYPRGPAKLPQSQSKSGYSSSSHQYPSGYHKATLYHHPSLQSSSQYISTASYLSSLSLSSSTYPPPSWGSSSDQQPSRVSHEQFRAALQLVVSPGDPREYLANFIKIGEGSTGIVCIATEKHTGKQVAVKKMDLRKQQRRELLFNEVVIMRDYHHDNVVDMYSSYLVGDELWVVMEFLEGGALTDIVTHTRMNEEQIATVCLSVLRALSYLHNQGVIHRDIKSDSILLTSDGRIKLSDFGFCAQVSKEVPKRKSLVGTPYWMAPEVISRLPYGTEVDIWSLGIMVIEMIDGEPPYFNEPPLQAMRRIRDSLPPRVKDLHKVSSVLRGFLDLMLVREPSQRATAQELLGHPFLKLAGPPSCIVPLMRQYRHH

SMILES strings stand for the structures.

Data on four compounds can be found in ChEMBL document CHEMBL1155278, “3,4-Diaryl-isoxazoles and -imidazoles as potent dual inhibitors of p38alpha mitogen activated protein kinase and casein kinase 1delta” (J Med Chem, 2009).

Casein kinase I isoform delta, sequence (P48730 whole entry, looked up, canonical isoform): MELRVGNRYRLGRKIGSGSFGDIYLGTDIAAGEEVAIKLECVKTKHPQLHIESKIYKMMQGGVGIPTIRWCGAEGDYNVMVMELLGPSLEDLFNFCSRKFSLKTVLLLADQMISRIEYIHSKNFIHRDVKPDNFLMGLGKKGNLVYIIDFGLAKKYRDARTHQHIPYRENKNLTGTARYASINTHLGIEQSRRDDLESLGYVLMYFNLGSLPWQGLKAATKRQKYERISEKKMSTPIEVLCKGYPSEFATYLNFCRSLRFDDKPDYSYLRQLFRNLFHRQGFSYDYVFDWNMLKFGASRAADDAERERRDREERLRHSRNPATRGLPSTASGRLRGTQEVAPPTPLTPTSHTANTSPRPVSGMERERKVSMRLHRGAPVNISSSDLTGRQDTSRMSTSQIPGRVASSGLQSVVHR
Mitogen-activated protein kinase 14, sequence (Q16539 whole entry): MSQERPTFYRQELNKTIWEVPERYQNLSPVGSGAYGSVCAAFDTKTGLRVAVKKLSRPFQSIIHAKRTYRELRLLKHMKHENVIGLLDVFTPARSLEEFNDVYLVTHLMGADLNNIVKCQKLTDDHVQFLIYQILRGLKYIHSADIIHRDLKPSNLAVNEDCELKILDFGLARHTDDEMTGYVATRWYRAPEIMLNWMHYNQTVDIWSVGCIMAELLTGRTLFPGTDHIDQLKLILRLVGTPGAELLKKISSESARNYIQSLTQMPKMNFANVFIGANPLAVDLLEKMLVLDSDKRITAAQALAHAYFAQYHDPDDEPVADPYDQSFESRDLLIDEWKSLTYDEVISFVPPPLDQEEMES
Calcium/calmodulin-dependent protein kinase kinase 1 (Homo sapiens), sequence (Q8N5S9 whole entry, looked up): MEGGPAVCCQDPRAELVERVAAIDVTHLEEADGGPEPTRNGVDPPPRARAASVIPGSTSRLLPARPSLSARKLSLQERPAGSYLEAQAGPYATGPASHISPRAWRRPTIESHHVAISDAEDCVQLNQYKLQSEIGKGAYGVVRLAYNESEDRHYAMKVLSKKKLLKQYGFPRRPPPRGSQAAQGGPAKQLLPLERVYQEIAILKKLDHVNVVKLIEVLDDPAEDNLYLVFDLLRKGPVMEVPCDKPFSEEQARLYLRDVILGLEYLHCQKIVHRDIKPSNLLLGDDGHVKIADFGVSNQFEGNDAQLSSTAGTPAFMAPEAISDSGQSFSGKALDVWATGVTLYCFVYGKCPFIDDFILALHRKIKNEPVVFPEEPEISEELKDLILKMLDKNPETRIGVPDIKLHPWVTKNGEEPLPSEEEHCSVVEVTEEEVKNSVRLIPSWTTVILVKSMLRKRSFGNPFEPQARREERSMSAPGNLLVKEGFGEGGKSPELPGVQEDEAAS
Mitogen-activated protein kinase 11 (Homo sapiens), sequence (Q15759 whole entry): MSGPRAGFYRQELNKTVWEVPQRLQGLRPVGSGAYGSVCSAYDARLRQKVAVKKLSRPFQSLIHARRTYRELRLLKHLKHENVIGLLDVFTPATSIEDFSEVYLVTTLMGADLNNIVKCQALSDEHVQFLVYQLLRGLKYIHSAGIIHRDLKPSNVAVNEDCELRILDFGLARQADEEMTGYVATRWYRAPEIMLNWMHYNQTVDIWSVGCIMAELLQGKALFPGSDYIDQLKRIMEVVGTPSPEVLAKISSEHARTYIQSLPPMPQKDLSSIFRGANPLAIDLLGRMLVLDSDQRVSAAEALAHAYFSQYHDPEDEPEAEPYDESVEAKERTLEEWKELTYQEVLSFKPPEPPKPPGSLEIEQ
Ephrin type-A receptor 2 (Homo sapiens), sequence (P29317 whole entry): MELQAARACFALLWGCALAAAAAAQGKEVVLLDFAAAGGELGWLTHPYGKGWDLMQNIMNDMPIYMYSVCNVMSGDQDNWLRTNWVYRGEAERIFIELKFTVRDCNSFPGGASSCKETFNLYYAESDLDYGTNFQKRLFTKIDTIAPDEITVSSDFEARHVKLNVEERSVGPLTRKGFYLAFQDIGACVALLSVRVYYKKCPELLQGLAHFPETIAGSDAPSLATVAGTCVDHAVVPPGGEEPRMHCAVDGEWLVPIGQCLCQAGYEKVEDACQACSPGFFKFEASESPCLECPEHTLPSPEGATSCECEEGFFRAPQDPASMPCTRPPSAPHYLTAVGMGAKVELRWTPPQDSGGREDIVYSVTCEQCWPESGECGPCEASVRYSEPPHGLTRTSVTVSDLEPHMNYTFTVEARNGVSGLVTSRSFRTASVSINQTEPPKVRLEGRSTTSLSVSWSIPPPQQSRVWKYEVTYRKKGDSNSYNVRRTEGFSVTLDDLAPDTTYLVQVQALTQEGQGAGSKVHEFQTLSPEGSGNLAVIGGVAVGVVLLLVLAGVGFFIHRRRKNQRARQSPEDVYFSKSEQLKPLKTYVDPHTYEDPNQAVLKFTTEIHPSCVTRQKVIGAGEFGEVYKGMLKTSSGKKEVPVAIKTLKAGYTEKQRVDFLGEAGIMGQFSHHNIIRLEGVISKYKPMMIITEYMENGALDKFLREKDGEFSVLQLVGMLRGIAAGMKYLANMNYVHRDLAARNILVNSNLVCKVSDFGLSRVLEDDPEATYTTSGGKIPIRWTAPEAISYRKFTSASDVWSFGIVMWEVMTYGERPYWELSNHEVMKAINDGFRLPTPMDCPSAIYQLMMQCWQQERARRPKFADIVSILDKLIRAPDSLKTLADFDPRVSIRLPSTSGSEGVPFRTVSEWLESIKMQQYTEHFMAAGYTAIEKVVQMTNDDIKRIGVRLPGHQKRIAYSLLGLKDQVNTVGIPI
Serine/threonine-protein kinase 26 (Homo sapiens), sequence (Q9P289 2-416 limits assumed): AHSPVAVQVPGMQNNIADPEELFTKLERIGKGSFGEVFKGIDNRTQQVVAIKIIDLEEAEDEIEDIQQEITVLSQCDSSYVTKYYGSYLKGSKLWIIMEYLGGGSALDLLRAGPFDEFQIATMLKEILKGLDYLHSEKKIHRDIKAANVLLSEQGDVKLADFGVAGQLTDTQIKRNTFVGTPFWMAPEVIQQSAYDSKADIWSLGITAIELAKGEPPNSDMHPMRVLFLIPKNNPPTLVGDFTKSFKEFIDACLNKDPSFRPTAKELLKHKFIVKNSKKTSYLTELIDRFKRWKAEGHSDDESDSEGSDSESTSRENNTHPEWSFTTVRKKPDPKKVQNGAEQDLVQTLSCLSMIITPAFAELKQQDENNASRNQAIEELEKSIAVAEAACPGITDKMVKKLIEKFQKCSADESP

For the compound `CC(C)c1noc(-c2ccc(F)cc2)c1-c1ccncc1`, the Activity in test [1] was determined as 103%; in test [2] it was 107%; in test [3], 81%; in test [4] it was 83%.

Regarding `CC(C)c1onc(-c2ccc(F)cc2)c1-c1ccncc1`, the Activity stood at 91% in test [1], 107% in test [2], 79% in [3] and 79% in test [4].

With `COc1ccc(/C=C/C(=O)Nc2cc(-c3[nH]c(SC)nc3-c3ccc(F)cc3)ccn2)c(OC)c1`, the Activity in test [5] came out at 90%; in test [6] it was 33%; in [7], 103%; in test [9] it was 3%; in [10] it was 17%; in test [11], 99%. In addition, the results for the Activity in [12], in test [13] and in test [14] were 112%, 10% and 94%, respectively. Also, the Ratio IC50 in [8] worked out at 15.

Turning to `COc1ccc(/C=C/C(=O)Nc2cc(-c3[nH]c([S+](C)[O-])nc3-c3ccc(F)cc3)ccn2)c(OC)c1` (stereo not drawn), the Activity in test [5] is 86%; in [6], 46%; in [7] it was 106%; in [9] it was 5%; in [10] it was 46%; in test [11], 102%. Moreover, the Activity is 115% in test [12], 18% in [13] and 105% in [14]. Besides, the Ratio IC50 in test [8] is 41.
